Calls of active or inactive are those of the source. The calls are words filed in the database; no cut-off is given here.
How the values were obtained:
HT-29 [1] = assay: Cytotoxicity against human HT-29 cells assessed as growth inhibition after 48 hrs by resazurin assay; format: functional, cell-based; details: for IC50: HT-29, 48 h
Procedure, shortened: (§1)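 HCT116 or HT29 seeded at 2000 cells/well, grown 24 h, then given fresh complete McCoy's 5A (5% FBS, 0.1% DMSO final) containing serial compound concentrations for 48 h. Resazurin was added for 16 h and fluorescence read at ex 544/em 595 nm as a measure of living cells. IC50 was calculated by the Logit approach; values are mean ± SD.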

HCT-116 [2] = assay: Cytotoxicity against human HCT116 cells assessed as growth inhibition after 48 hrs by resazurin assay; format: functional, cell-based; details: for IC50: HCT-116, 48 h; procedure, shortened: as §1
HCT-116 [3] = assay: Induction of apoptosis in human HCT116 cells assessed as ratio of Bax to Bcl-2 expression at 20 uM after 72 hrs by Western blot analysis relative to control; format: functional
Procedure, shortened: (§2)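 HCT116 only, seeded at 8 × 10⁴ cells/ml in 15 cm dishes for 24 h, then treated for 72 h at 20 µM or at 5, 10 and 20 µM. Lysed in Triton lysis buffer (pH 7.5) with inhibitors, sonicated, and protein assayed by BCA. Western blots were developed by ECL. Band intensities were normalized to β-actin, as means of three independent experiments; the Bax/Bcl-2 ratio was expressed relative to untreated control.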

HCT-116 [4] = assay: Induction of apoptosis in human HCT116 cells assessed as increase in Bax expression at 20 uM after 72 hrs by Western blot analysis; format: functional, cell-based; procedure, shortened: as §2
HCT-116 [5] = assay: Induction of apoptosis in human HCT116 cells assessed as reduction in Bcl-2 expression at 20 uM after 72 hrs by Western blot analysis; format: functional, cell-based; procedure, shortened: as §2
HCT-116 [6] = assay: Induction of apoptosis in human HCT116 cells assessed as effect on HSP-70 expression at 20 uM after 72 hrs by Western blot analysis; format: functional, cell-based; procedure, shortened: as §2
HCT-116 [7] = assay: Induction of apoptosis in human HCT116 cells assessed as effect on HSP-90 expression at 20 uM after 72 hrs by Western blot analysis; format: functional, cell-based; procedure, shortened: as §2
HCT-116 [8] = assay: Induction of apoptosis in human HCT116 cells assessed as PARP cleavage at 20 uM after 72 hrs by Western blot analysis; format: functional, cell-based; procedure, shortened: as §2
HCT-116 [9] = assay: Induction of apoptosis in human HCT116 cells assessed as caspase-3 activation at 20 uM after 72 hrs by Western blot analysis; format: functional, cell-based; procedure, shortened: as §2
[10] = target: Epidermal growth factor receptor (Homo sapiens) (UniProt P00533); assay: Inhibition of EGFR signaling in human HCT116 cells assessed as effect on CDK2 expression at 20 uM after 24 hrs by Western blot analysis; format: cell-based; details: HCT-116
[11] = target: Epidermal growth factor receptor (Homo sapiens) (UniProt P00533); assay: Inhibition of EGFR signaling in human HCT116 cells assessed as effect on CDK4 expression at 20 uM after 24 hrs by Western blot analysis; format: cell-based; details: HCT-116
[12] = target: Epidermal growth factor receptor (Homo sapiens) (UniProt P00533); assay: Inhibition of EGFR signaling in human HCT116 cells assessed as inhibition of Rb expression at 20 uM after 24 hrs by Western blot analysis; format: cell-based; details: HCT-116
[13] = target: Epidermal growth factor receptor (Homo sapiens) (UniProt P00533); assay: Inhibition of EGFR signaling in human HCT116 cells assessed as inhibition of cyclin E1 expression at 20 uM after 24 hrs by Western blot analysis; format: cell-based; details: HCT-116
[14] = target: Epidermal growth factor receptor (Homo sapiens) (UniProt P00533); assay: Inhibition of EGFR signaling in human HCT116 cells assessed as inhibition of cyclin D1 expression at 20 uM after 24 hrs by Western blot analysis; format: cell-based; details: HCT-116
[15] = target: Epidermal growth factor receptor (Homo sapiens) (UniProt P00533); assay: Inhibition of EGFR signaling in human HCT116 cells assessed as induction of p21 WAF-1/CIP-1 expression at 20 uM after 24 hrs by Western blot analysis relative to control; format: cell-based; details: HCT-116
HT-29 [16] = assay: Cell cycle arrest in human HT-29 cells assessed as increase in G2/M population at 20 uM after 24 hrs by flow cytometry relative to control; format: functional
Procedure, shortened: (§3)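 HCT116 or HT29 cells seeded at 4 × 10⁴ cells/ml in 6-well plates and left 24 h to attach, then exposed for 24 h in complete McCoy's 5A (5% FBS) with 0.1% DMSO final, at 5, 10 or 20 µM. Floating and trypsinized cells were pooled, PBS-washed, fixed overnight in 70% ethanol at 4 °C and stained with PI/RNase for 15 min at room temperature. Flow DNA content gave G0/G1, S and G2/M fractions as fold of control, from three independent assays.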

HCT-116 [17] = assay: Cell cycle arrest in human HCT116 cells assessed as increase in G2/M population at 20 uM after 24 hrs by flow cytometry relative to control; format: functional; procedure, shortened: as §3
HCT-116 [18] = assay: Inhibition of EGFR protein expression in human HCT116 cells at 20 uM after 72 hrs by Western blot analysis; format: functional, cell-based
Procedure, shortened: (§4)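 HCT116 or HT29 seeded at 8 × 10⁴ cells/ml in 15 cm dishes for 24 h, then treated for 72 h at 20 µM or at 5, 10 and 20 µM. Whole-cell lysates were made in Tris-HCl/NaCl/Triton buffer with phosphatase and protease inhibitors (pH 7.5), sonicated and cleared at 10,000g; protein was measured by BCA. Blots were blocked in 5% milk/TBST and developed by ECL. P-EGFR(Tyr1068) and total EGFR bands were normalized to β-tubulin, as means of three experiments.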

HT-29 [19] = assay: Inhibition of EGFR protein expression in human HT-29 cells at 20 uM after 72 hrs by Western blot analysis; format: functional, cell-based; procedure, shortened: as §4
[20] = target: Epidermal growth factor receptor (Homo sapiens) (UniProt P00533); assay: Inhibition of EGFR phosphorylation at Tyr1068 residue in human HCT116 cells at 20 uM after 72 hrs by Western blot analysis; format: cell-based; details: HCT-116; procedure, shortened: as §4
[21] = target: Epidermal growth factor receptor (Homo sapiens) (UniProt P00533); assay: Inhibition of EGFR phosphorylation at Tyr1068 residue in human HT-29 cells at 20 uM after 72 hrs by Western blot analysis; format: cell-based; procedure, shortened: as §4

Chain of Epidermal growth factor receptor (Homo sapiens) (P00533 whole entry): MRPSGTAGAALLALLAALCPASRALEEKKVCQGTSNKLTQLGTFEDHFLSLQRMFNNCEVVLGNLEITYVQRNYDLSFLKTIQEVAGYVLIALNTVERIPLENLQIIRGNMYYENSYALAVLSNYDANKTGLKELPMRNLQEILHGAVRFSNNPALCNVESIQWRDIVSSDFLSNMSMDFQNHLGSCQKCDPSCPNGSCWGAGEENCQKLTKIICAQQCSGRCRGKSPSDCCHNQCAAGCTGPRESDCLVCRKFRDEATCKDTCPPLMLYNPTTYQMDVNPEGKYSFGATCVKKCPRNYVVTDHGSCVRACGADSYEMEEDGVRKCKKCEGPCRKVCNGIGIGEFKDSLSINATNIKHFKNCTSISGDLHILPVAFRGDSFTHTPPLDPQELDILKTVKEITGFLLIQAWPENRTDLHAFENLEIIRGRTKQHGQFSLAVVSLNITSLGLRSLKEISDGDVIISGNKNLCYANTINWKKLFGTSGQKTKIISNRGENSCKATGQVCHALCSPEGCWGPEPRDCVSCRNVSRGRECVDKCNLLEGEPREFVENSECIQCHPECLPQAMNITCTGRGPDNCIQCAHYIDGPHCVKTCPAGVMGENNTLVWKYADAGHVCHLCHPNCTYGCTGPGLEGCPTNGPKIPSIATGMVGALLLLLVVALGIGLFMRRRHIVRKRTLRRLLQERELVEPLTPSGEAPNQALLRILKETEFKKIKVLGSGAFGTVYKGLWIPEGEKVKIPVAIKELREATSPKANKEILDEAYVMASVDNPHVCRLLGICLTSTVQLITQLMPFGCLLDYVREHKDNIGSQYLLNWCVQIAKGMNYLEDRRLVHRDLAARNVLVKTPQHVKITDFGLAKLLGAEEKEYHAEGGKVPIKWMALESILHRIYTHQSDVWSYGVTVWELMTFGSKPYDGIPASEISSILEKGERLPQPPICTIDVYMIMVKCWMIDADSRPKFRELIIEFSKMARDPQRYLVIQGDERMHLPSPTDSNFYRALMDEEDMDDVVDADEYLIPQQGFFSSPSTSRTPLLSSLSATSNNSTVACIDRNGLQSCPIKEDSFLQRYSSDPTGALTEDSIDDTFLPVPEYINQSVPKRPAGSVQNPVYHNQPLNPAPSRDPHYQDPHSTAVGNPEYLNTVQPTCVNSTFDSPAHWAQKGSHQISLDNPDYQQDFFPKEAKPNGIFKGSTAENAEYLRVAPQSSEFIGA

`CCCNc1nc(/C=C/c2cc(OC)c(OC)c(OC)c2)cc(/C=C/c2cc(OC)c(OC)c(OC)c2)n1` was tested, and the IC50 (HT-29 [1]) was greater than 100 µM, the “growth inhibition (GI)” value (HCT-116 [2]) was “Dose-dependent effect” and the IC50 (HCT-116 [2]) was 21.9 µM.

For `COc1cc(/C=C/c2cc(/C=C/c3cc(OC)c(OC)c(OC)c3)nc(NCCCO)n2)cc(OC)c1OC`, the “growth inhibition (GI)” value (HT-29 [1]) was “Dose-dependent effect”, the IC50 (HT-29 [1]) was 12.4 µM and the “growth inhibition (GI)” value (HCT-116 [2]) was “Dose-dependent effect”. For the same compound, the IC50 (HCT-116 [2]) was 7.4 µM.

For `CCNc1nc(/C=C/c2ccc(OC)c(OC)c2)cc(/C=C/c2ccc(OC)c(OC)c2)n1`, the Ratio (HCT-116 [3]) was 1.57, the Activity (HCT-116 [4]) was “Active” and the Activity (HCT-116 [5]) was “Active”. The Activity (HCT-116 [6]) was “inactive”, the Activity (HCT-116 [7]) was “inactive” and the Activity (HCT-116 [8]) was “inactive”. For the same compound, the Activity (HCT-116 [9]) was “inactive”, the inhibition [10] was “inactive” and the inhibition [11] was “inactive”. The inhibition [12] was “inactive”, the inhibition [13] was “inactive” and the inhibition [14] was “inactive”. For the same compound, the fold change (FC) [15] was 20, the “fold change (FC)” value (HT-29 [16]) was 1.1 and the “fold change (FC)” value (HCT-116 [17]) was 1.03. The inhibition (HCT-116 [18]) was “inactive”, the inhibition (HT-29 [19]) was “inactive” and the inhibition [20] was “inactive”. For the same compound, the inhibition [21] was “inactive”, the “growth inhibition (GI)” value (HT-29 [1]) was “Dose-dependent effect” and the IC50 (HT-29 [1]) was 38.5 µM. For the same compound, the “growth inhibition (GI)” value (HCT-116 [2]) was “Dose-dependent effect” and the IC50 (HCT-116 [2]) was 46.4 µM.
